Measured values taken from PubChem BioAssay AID651945 (The Scripps Research Institute Molecular Screening Center, 2012).

Target: Heat shock 70 kDa protein 1A (Homo sapiens) (UniProt P0DMV8)
Assay: Hsp70 mRNA induction by activators, late-stage follow-up, orthogonal assay, cell-based, fluorescence, HeLa (AID 651945)
Settings: qRT-PCR, 4 h, at 10 µM, hits give high values
Summary of the method: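 Control set: DMSO vehicle baseline; Detection: qRT-PCR on purified RNA for Hsp70 and GAPDH.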

Chain of Heat shock 70 kDa protein 1A (Homo sapiens) (P0DMV8 whole entry, looked up): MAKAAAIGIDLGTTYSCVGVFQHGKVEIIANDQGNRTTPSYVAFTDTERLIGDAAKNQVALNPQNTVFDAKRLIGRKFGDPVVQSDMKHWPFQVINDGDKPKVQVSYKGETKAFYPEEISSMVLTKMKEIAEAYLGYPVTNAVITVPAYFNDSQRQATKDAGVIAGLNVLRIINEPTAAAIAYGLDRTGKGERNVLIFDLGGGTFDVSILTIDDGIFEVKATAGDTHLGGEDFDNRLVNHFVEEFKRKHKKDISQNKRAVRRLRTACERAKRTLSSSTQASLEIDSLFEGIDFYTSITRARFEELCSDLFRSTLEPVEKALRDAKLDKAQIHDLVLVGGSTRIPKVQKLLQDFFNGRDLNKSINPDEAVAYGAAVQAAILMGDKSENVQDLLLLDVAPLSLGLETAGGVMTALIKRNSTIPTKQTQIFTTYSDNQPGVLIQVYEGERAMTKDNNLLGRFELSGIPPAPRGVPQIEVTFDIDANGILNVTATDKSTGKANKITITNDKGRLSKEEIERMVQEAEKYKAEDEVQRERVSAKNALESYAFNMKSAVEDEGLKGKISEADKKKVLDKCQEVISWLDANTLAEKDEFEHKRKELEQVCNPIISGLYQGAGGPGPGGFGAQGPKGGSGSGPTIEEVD

Molecule COc1ccc(/C=C/C=C2C(=O)NC(=O)NC2=O)cc1 has a fold change of 2.4.
